{"source": "ChEMBL document CHEMBL4808225", "about": "“Discovery and Characterization of Selective and Ligand-Efficient DYRK Inhibitors” (J Med Chem, 2021)", "key": {"[1]": {"target": "T1, Dual specificity tyrosine-phosphorylation-regulated kinase 1A (Homo sapiens, UniProt Q13627)", "experiment": "Inhibition of human DYRK1A-mediated tau phosphorylation expressed in HEK293 cells incubated for 2 hrs by ELISA", "type": "cell-based"}, "[2]": {"target": "Dual specificity protein kinase CLK1 (Homo sapiens, UniProt P49759)", "sequence (P49759 whole entry, looked up, the tested form may be a part)": "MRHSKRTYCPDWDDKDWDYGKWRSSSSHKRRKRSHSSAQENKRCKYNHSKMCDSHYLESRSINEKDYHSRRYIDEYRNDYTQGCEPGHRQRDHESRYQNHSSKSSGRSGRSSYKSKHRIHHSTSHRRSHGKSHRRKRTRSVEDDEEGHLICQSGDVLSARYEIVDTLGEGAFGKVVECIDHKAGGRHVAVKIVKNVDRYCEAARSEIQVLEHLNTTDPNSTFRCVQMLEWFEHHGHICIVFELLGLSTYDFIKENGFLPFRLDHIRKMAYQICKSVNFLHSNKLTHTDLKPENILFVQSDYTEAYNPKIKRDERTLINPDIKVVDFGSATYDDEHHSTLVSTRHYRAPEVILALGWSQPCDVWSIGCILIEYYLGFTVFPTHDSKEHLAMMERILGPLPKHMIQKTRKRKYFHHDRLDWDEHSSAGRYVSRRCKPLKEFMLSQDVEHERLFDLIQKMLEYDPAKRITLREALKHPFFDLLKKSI", "experiment": "Inhibition of wild-type human full length CLK1 (M1 to I484 residues) expressed in bacterial expression system assessed as remaining activity at 1 uM by Kinomescan method relative to control", "how_it_was_run": "(§1)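 KINOMEscan competition binding panel run with inhibitor at 1 μM; read-out is remaining kinase activity (percent of control).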"}, "[3]": {"target": "Dual specificity tyrosine-phosphorylation-regulated kinase 1B (Homo sapiens) (UniProt Q9Y463)", "sequence (Q9Y463 whole entry, looked up, the tested form may be a part)": "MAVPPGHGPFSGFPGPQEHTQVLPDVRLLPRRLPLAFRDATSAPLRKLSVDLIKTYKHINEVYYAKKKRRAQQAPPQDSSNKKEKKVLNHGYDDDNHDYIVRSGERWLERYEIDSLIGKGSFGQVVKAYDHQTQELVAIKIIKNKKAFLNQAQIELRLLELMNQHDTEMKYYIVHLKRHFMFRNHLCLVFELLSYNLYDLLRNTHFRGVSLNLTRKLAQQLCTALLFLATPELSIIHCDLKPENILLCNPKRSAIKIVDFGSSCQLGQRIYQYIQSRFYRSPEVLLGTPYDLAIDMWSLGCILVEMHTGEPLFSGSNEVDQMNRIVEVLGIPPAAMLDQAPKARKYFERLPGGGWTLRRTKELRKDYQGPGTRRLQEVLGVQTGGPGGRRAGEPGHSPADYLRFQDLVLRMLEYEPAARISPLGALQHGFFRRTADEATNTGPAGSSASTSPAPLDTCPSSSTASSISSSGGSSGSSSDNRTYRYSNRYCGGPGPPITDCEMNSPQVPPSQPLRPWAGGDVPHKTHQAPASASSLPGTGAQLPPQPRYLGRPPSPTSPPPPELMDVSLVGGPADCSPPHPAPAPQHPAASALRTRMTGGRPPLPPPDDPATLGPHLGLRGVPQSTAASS", "experiment": "Inhibition of wild-type human full length DYRK1B (M1 to S629 residues) expressed in bacterial expression system assessed as remaining activity at 1 uM by Kinomescan method relative to control", "how_it_was_run": "as §1"}, "[4]": {"experiment": "Metabolic stability in rat liver microsomes", "type": "ADME, Microsome", "conditions": "read-out: Stabilty"}, "[5]": {"target": "T1, Dual specificity tyrosine-phosphorylation-regulated kinase 1A", "experiment": "Binding affinity to biotinylated DYRK1A (unknown origin) expressed in Escherichia coli BL21 (DE3) assessed as dissociation constant measured up to 5 min by SPR method"}, "[6]": {"target": "Glycogen synthase kinase-3 beta (Homo sapiens) (UniProt P49841)", "sequence (P49841 whole entry, looked up, the tested form may be a part)": "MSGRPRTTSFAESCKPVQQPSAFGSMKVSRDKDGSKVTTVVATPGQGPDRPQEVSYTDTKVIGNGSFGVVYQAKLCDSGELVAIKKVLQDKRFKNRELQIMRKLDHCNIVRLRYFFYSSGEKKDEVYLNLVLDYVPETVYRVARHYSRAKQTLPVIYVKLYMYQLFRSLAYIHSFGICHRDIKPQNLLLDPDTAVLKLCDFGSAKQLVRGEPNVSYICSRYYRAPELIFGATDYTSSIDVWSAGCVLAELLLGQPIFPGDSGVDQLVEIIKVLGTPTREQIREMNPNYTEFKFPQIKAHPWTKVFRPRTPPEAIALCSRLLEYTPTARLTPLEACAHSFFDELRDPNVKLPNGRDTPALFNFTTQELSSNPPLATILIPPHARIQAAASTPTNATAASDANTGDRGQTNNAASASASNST", "experiment": "Inhibition of wild-type human full length GSK3B (M1 to T433 residues) expressed in mammalian expression system assessed as remaining activity at 1 uM by Kinomescan method relative to control", "how_it_was_run": "as §1"}, "[7]": {"target": "Cyclin-dependent kinase 2 (Homo sapiens) (UniProt P24941)", "experiment": "Inhibition of wild-type human full length CDK2 (M1 to L298 residues) expressed in bacterial expression system assessed as remaining activity at 1 uM by Kinomescan method relative to control", "how_it_was_run": "as §1"}, "[8]": {"target": "Dual specificity protein kinase CLK2 (Homo sapiens) (UniProt P49760)", "sequence (P49760 whole entry, looked up, the tested form may be a part)": "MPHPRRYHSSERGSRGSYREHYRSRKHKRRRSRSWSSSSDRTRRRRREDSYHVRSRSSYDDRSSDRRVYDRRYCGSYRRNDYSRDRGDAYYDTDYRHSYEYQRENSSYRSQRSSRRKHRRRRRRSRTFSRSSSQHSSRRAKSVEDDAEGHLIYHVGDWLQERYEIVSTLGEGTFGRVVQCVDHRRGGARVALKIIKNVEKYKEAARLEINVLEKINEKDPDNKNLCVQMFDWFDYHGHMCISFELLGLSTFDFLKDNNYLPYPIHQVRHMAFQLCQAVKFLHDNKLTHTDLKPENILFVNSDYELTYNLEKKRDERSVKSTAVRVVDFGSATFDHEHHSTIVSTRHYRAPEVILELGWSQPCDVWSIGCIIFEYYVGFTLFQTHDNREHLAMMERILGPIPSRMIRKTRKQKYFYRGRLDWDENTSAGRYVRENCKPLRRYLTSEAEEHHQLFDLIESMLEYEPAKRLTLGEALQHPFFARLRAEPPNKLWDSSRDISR", "experiment": "Inhibition of wild-type human partial length CLK2 (D144 to R498 residues) expressed in bacterial expression system assessed as remaining activity at 1 uM by Kinomescan method relative to control", "how_it_was_run": "as §1"}, "[9]": {"experiment": "Thermodynamic solubility of the compound at pH 6.8", "type": "physicochemical", "conditions": "buffer, read-out: Therm_solubility", "how_it_was_run": "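Thermodynamic solubility measured at pH 6.8 in a single experiment, reported in […].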"}, "[10]": {"target": "T2, Dual specificity tyrosine-phosphorylation-regulated kinase 2 (Homo sapiens) (UniProt Q92630)", "T2 sequence (whole entry)": "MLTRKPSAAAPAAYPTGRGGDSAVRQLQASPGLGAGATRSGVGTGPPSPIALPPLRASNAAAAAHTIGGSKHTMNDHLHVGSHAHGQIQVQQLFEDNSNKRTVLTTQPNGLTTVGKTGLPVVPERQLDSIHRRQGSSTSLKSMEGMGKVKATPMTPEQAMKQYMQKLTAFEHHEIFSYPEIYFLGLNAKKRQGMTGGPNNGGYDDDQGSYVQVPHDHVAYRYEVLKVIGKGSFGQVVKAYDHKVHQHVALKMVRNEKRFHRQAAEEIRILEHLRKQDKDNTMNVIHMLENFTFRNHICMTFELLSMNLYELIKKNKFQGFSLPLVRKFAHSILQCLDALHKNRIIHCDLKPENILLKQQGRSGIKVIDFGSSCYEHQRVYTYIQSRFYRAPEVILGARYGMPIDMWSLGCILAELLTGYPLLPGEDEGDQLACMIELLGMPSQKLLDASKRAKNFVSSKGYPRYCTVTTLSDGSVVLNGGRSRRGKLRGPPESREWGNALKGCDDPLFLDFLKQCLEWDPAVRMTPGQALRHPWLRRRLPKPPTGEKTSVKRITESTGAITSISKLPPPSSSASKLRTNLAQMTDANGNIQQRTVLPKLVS", "experiment": "Inhibition of wild-type human full length DYRK2 (M1 to S528 residues) expressed in mammalian expression system assessed as remaining activity at 1 uM by Kinomescan method relative to control", "how_it_was_run": "as §1"}, "[11]": {"experiment": "Metabolic stability in human liver microsomes", "type": "ADME, Microsome", "conditions": "read-out: Stabilty"}, "[12]": {"target": "T1, Dual specificity tyrosine-phosphorylation-regulated kinase 1A", "experiment": "Displacement of Kinase tracer 236 from biotinylated DYRK1A (unknown origin) expressed in Escherichia coli BL21 (DE3) incubated for 1.5 hrs by TR-FRET assay"}, "[13]": {"target": "Dual specificity protein kinase CLK3 (Homo sapiens) (UniProt P49761)", "sequence (P49761 whole entry, looked up, the tested form may be a part)": "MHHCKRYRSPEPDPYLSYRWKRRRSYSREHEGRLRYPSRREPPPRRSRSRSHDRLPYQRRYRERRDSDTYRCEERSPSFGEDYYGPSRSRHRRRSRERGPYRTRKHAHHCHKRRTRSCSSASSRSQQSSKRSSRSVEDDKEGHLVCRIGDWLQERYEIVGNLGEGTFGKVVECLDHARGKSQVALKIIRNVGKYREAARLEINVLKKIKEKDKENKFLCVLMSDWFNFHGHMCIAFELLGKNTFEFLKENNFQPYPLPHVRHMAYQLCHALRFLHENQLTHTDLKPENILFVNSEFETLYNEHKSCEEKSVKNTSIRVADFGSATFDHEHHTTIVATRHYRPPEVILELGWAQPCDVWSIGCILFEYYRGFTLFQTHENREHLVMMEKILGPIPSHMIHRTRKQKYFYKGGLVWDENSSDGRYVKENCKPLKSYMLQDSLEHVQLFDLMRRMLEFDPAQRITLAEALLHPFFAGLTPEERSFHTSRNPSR", "experiment": "Inhibition of wild-type human full length CLK3 (M1 to R490 residues) expressed in bacterial expression system assessed as remaining activity at 1 uM by Kinomescan method relative to control", "how_it_was_run": "as §1"}}, "data": [{"compound": "CN(C)c1ncc(F)c(-c2cnn3ncccc23)n1", "values": [{"measurement": "IC50", "setting": "[1]", "value": 250, "unit": "nM"}, {"measurement": "Activity", "setting": "[2]", "value": 53, "unit": "%"}, {"measurement": "Activity", "setting": "[3]", "value": 71, "unit": "%"}, {"measurement": "microsomal CLint", "setting": "[4]", "value": 983, "unit": "µL/min/mg"}, {"measurement": "Kd", "setting": "[5]", "value": 12, "unit": "nM"}, {"measurement": "Activity", "setting": "[6]", "value": 93, "unit": "%"}, {"measurement": "Activity", "setting": "[7]", "value": 100, "unit": "%"}, {"measurement": "Activity", "setting": "[8]", "value": 54, "unit": "%"}, {"measurement": "solubility thermodynamic", "setting": "[9]", "value": 30, "unit": "µg/mL"}, {"measurement": "Activity", "setting": "[10]", "value": 55, "unit": "%"}, {"measurement": "microsomal CLint", "setting": "[11]", "value": 697, "unit": "µL/min/mg"}, {"measurement": "IC50", "setting": "[12]", "value": 57.5, "unit": "nM"}, {"measurement": "Activity", "setting": "[13]", "value": 84, "unit": "%"}]}, {"compound": "c1cnn2ncc(-c3ccnc(N4CCC45COC5)n3)c2c1", "values": [{"measurement": "Activity", "setting": "[2]", "value": 33, "unit": "%"}, {"measurement": "Activity", "setting": "[3]", "value": 8.3, "unit": "%"}, {"measurement": "microsomal CLint", "setting": "[4]", "value": 119, "unit": "µL/min/mg"}, {"measurement": "Kd", "setting": "[5]", "value": 64, "unit": "nM"}, {"measurement": "Activity", "setting": "[6]", "value": 75, "unit": "%"}, {"measurement": "Activity", "setting": "[7]", "value": 100, "unit": "%"}, {"measurement": "Activity", "setting": "[8]", "value": 13, "unit": "%"}, {"measurement": "solubility thermodynamic", "setting": "[9]", "value": 60, "unit": "µg/mL"}, {"measurement": "Activity", "setting": "[10]", "value": 11, "unit": "%"}, {"measurement": "microsomal CLint", "setting": "[11]", "value": 126, "unit": "µL/min/mg"}, {"measurement": "IC50", "setting": "[12]", "value": 79.4, "unit": "nM"}, {"measurement": "Activity", "setting": "[13]", "value": 54, "unit": "%"}]}]}
